# Data published in ChEMBL document CHEMBL3259728, “Design, synthesis and biological evaluation of some novel substituted quinazolines as antitumor agents” (2014).
# Experiments:
# Type in all cases: functional
# IGROV-1 [1] = assay: Cytotoxicity against human IGROV1 cells after 48 hrs by SRB assay; conditions: IGROV-1, 48 h
# In short: (§1)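 NCI 60-cell-line panel of human tumour lines from nine cancer types. Continuous 48 h exposure at five 10-fold dilutions from 10^-4 to 10^-8 M, with 5-FU as positive control. SRB protein stain read spectrophotometrically at time zero, untreated control and each concentration. GI50, TGI and LC50 were derived from the [(Ti−Tz)/(C−Tz)]×100 growth relations, and out-of-range values are given as > or < the tested limits.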
# NCI-H460 [2] = assay: Growth inhibition of human NCI-H460 cells assessed as cell growth at 10^-5 M after 48 hrs by SRB assay; conditions: NCI-H460, 48 h, read-out: Activity
# 786-0 = assay: Cytotoxicity against human 786-0 cells after 48 hrs by SRB assay; conditions: 786-0, 48 h; in short: as §1
# NCI-H460 [3] = assay: Cytotoxicity against human NCI-H460 cells after 48 hrs by SRB assay; conditions: NCI-H460, 48 h; in short: as §1
# MDA-MB-435 = assay: Cytotoxicity against human MDA-MB-435 cells after 48 hrs by SRB assay; conditions: MDA-MB-435, 48 h; in short: as §1
# MCF7 = assay: Growth inhibition of human MCF7 cells assessed as cell growth at 10^-7 M after 48 hrs by SRB assay; conditions: MCF7, 48 h, read-out: Activity
# [4] = Growth inhibition of human UACC257 cells assessed as cell growth at 10^-8 M after 48 hrs by SRB assay; conditions: UACC-257, 48 h, read-out: Activity
# [5] = Growth inhibition of human OVCAR3 cells assessed as cell growth at 10^-7 M after 48 hrs by SRB assay; conditions: OVCAR-3, 48 h, read-out: Activity
# NCI-H23 = assay: Growth inhibition of human NCI-H23 cells assessed as cell growth at 10^-4 M after 48 hrs by SRB assay; conditions: NCI-H23, 48 h, read-out: Activity
# [6] = Growth inhibition of human SF539 cells assessed as cell growth at 10^-4 M after 48 hrs by SRB assay; conditions: SF-539, 48 h, read-out: Activity
# SW-620 = assay: Growth inhibition of human SW620 cells assessed as cell growth at 10^-5 M after 48 hrs by SRB assay; conditions: SW-620, 48 h, read-out: Activity
# [7] = Growth inhibition of human UO31 cells assessed as cell growth at 10^-5 M after 48 hrs by SRB assay; conditions: UO-31, 48 h, read-out: Activity
# SK-OV-3 = assay: Growth inhibition of human SKOV3 cells assessed as cell growth at 10^-6 M after 48 hrs by SRB assay; conditions: SK-OV-3, 48 h, read-out: Activity
# K562 = assay: Growth inhibition of human K562 cells assessed as cell growth at 10^-6 M after 48 hrs by SRB assay; conditions: K562, 48 h, read-out: Activity
# SNB-75 [8] = assay: Cytotoxicity against human SNB75 cells after 48 hrs by SRB assay; conditions: SNB-75, 48 h; in short: as §1
# COLO 205 = assay: Growth inhibition of human COLO205 cells assessed as cell growth at 10^-6 M after 48 hrs by SRB assay; conditions: COLO 205, 48 h, read-out: Activity
# In short: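 Five-dose NCI panel protocol. Each dose (10^-4 to 10^-8 M, 10-fold steps) was given as 48 h continuous exposure, and protein was measured by SRB staining. Percentage growth at each level is [(Ti−Tz)/(C−Tz)]×100, where Tz is time-zero absorbance and C is untreated control.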
# IGROV-1 [9] = assay: Growth inhibition of human IGROV1 cells assessed as cell growth at 10^-5 M after 48 hrs by SRB assay; conditions: IGROV-1, 48 h, read-out: Activity
# [10] = Growth inhibition of human HCC2998 cells assessed as cell growth at 10^-7 M after 48 hrs by SRB assay; conditions: HCC 2998, 48 h, read-out: Activity
# SNB-75 [11] = assay: Growth inhibition of human SNB75 cells assessed as cell growth at 10^-5 M after 48 hrs by SRB assay; conditions: SNB-75, 48 h, read-out: Activity
# SN12C = assay: Growth inhibition of human SN12C cells assessed as cell growth at 10^-5 M after 48 hrs by SRB assay; conditions: read-out: Activity
# DU-145 = assay: Cytotoxicity against human DU145 cells after 48 hrs by SRB assay; conditions: DU-145, 48 h; in short: as §1
# [12] = Growth inhibition of human NCI-ADR-RES cells assessed as cell growth at 10^-6 M after 48 hrs by SRB assay; conditions: read-out: Activity
# HOP-92 = assay: Cytotoxicity against human HOP92 cells after 48 hrs by SRB assay; conditions: HOP-92, 48 h; in short: as §1
# HOP-62 = assay: Growth inhibition of human HOP62 cells assessed as cell growth at 10^-6 M after 48 hrs by SRB assay; conditions: HOP-62, 48 h, read-out: Activity
# [13] = Growth inhibition of human EKVX cells assessed as cell growth at 10^-7 M after 48 hrs by SRB assay; conditions: read-out: Activity
# HT-29 = assay: Cytotoxicity against human HT-29 cells after 48 hrs by SRB assay; conditions: HT-29, 48 h; in short: as §1
# NCI-H226 = assay: Growth inhibition of human NCI-H226 cells assessed as cell growth at 10^-7 M after 48 hrs by SRB assay; conditions: NCI-H226, 48 h, read-out: Activity
# [14] = read-out: LC50 (the source's name)
# [15] = read-out: pLC50 (the source's name) (converted)
compound,measurement,setting,value
Cc1ccc(-c2nc3ccc(Cl)cc3c(=O)n2/N=C/c2ccccc2)cc1,GI50,IGROV-1 [1]; read-out: GI50,3.69 µM
same,CC50,IGROV-1 [1]; [14],> 100 µM
same,TGI,IGROV-1 [1]; read-out: TGI,> 100 µM
same,GI50,IGROV-1 [1]; read-out: pGI50 (converted),3.72 µM
same,CC50,IGROV-1 [1]; [15],> 100 µM
same,TGI,IGROV-1 [1]; read-out: pTGI,> 100 µM
same,growth at 10 µM,NCI-H460 [2],23%
same,GI50,786-0; read-out: GI50,3.62 µM
same,CC50,786-0; [14],> 100 µM
same,TGI,786-0; read-out: TGI,> 100 µM
same,GI50,786-0; read-out: pGI50 (converted),3.63 µM
same,CC50,786-0; [15],> 100 µM
same,TGI,786-0; read-out: pTGI,> 100 µM
same,GI50,NCI-H460 [3]; read-out: GI50,3.68 µM
same,CC50,NCI-H460 [3]; [14],> 100 µM
same,TGI,NCI-H460 [3]; read-out: TGI,> 100 µM
same,GI50,NCI-H460 [3]; read-out: pGI50 (converted),3.72 µM
same,CC50,NCI-H460 [3]; [15],> 100 µM
same,TGI,NCI-H460 [3]; read-out: pTGI,> 100 µM
same,GI50,MDA-MB-435; read-out: GI50,> 100 µM
same,CC50,MDA-MB-435; [14],> 100 µM
same,TGI,MDA-MB-435; read-out: TGI,> 100 µM
same,GI50,MDA-MB-435; read-out: pGI50 (converted),> 100 µM
same,CC50,MDA-MB-435; [15],> 100 µM
same,TGI,MDA-MB-435; read-out: pTGI,> 100 µM
same,growth at 0.1 µM,MCF7,90%
same,growth at 0.01 µM,[4],100%
same,growth at 0.1 µM,[5],96%
same,growth at 100 µM,NCI-H23,51%
same,growth at 100 µM,[6],75%
same,growth at 10 µM,SW-620,67%
same,growth at 10 µM,[7],42%
same,growth at 1 µM,SK-OV-3,93%
same,growth at 1 µM,K562,92%
same,GI50,SNB-75 [8]; read-out: GI50,1.39 µM
same,CC50,SNB-75 [8]; [14],> 100 µM
same,TGI,SNB-75 [8]; read-out: TGI,4.74 µM
same,GI50,SNB-75 [8]; read-out: pGI50 (converted),1.38 µM
same,CC50,SNB-75 [8]; [15],> 100 µM
same,TGI,SNB-75 [8]; read-out: pTGI (converted),4.79 µM
same,growth at 1 µM,COLO 205,119%
same,growth at 10 µM,IGROV-1 [9],34%
same,growth at 0.1 µM,[10],102%
same,growth at 10 µM,SNB-75 [11],31%
same,growth at 10 µM,SN12C,51%
same,GI50,DU-145; read-out: GI50,58.4 µM
same,CC50,DU-145; [14],> 100 µM
same,TGI,DU-145; read-out: TGI,> 100 µM
same,GI50,DU-145; read-out: pGI50 (converted),58.9 µM
same,CC50,DU-145; [15],> 100 µM
same,TGI,DU-145; read-out: pTGI,> 100 µM
same,growth at 1 µM,[12],89%
same,GI50,HOP-92; read-out: GI50,6.74 µM
same,CC50,HOP-92; [14],> 100 µM
same,TGI,HOP-92; read-out: TGI,> 100 µM
same,GI50,HOP-92; read-out: pGI50 (converted),6.76 µM
same,CC50,HOP-92; [15],> 100 µM
same,TGI,HOP-92; read-out: pTGI,> 100 µM
same,growth at 1 µM,HOP-62,86%
same,growth at 0.1 µM,[13],79%
same,GI50,HT-29; read-out: GI50,60.2 µM
same,LC50,HT-29; read-out: LC50,> 100 µM
same,TGI,HT-29; read-out: TGI,> 100 µM
same,GI50,HT-29; read-out: pGI50 (converted),60.3 µM
same,LC50,HT-29; read-out: pLC50 (converted),> 100 µM
same,TGI,HT-29; read-out: pTGI,> 100 µM
same,growth at 0.1 µM,NCI-H226,82%
